Reference: ChEMBL document CHEMBL3864121, “Development of ebsulfur analogues as potent antibacterials against methicillin-resistant Staphylococcus aureus” (Bioorg Med Chem, 2016)
In brackets after ≈: the same amount, converted by molar mass. Activity calls are given as the source filed them. No cut-off for these calls is given here.

Columns and labels:
Staphylococcus aureus [1] = assay: Antibacterial activity against methicillin-resistant Staphylococcus aureus C7 measured after overnight incubation by broth double-dilution method; type: functional
Procedure, shortened: (§1)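 MIC by broth double-dilution in liquid Mueller-Hinton medium. Values are reported in µg/mL.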

Staphylococcus aureus [2] = assay: Antibacterial activity against methicillin-sensitive Staphylococcus aureus ATCC 25923 measured after overnight incubation by broth double-dilution method; type: functional; procedure, shortened: as §1
Staphylococcus aureus [3] = assay: Antibacterial activity against methicillin-resistant Staphylococcus aureus NRS4 measured after overnight incubation by broth double-dilution method; type: functional; procedure, shortened: as §1
Staphylococcus aureus [4] = assay: Antibacterial activity against methicillin-resistant Staphylococcus aureus ATCC 33591 measured after overnight incubation by broth double-dilution method; type: functional; procedure, shortened: as §1
Staphylococcus aureus [5] = assay: Bacteriostatic activity against methicillin-resistant Staphylococcus aureus S22 at MIC measured up to 3 to 6 hrs by time kill analysis; type: functional
[6] = system: Mycolicibacterium smegmatis; assay: Antibacterial activity against Mycobacterium smegmatis MC2-155 measured after overnight incubation by broth double-dilution method; type: functional; settings: str. MC2 155; procedure, shortened: as §1
Staphylococcus aureus [7] = assay: Antibacterial activity against methicillin-resistant Staphylococcus aureus S22 measured after overnight incubation by broth double-dilution method; type: functional; procedure, shortened: as §1
Staphylococcus aureus [8] = assay: Antibacterial activity against methicillin-resistant Staphylococcus aureus G14 measured after overnight incubation by broth double-dilution method; type: functional; procedure, shortened: as §1
Staphylococcus aureus [9] = assay: Antibacterial activity against methicillin-resistant Staphylococcus aureus 1 measured after overnight incubation by broth double-dilution method; type: functional; procedure, shortened: as §1
[10] = system: Staphylococcus epidermidis; assay: Antibacterial activity against Staphylococcus epidermidis ATCC 12228 measured after overnight incubation by broth double-dilution method; type: functional
Procedure, shortened: (§2)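 MIC by broth double-dilution in Mueller-Hinton medium. Re-testing at the time-kill inoculum used 1×10^6 CFU/mL.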

Staphylococcus aureus [11] = assay: Antibacterial activity against methicillin-resistant Staphylococcus aureus C19 measured after overnight incubation by broth double-dilution method; type: functional; procedure, shortened: as §1
Staphylococcus aureus [12] = assay: Antibacterial activity against methicillin-resistant Staphylococcus aureus G6 measured after overnight incubation by broth double-dilution method; type: functional; procedure, shortened: as §1
Escherichia coli = assay: Antibacterial activity against Escherichia coli MC1061 measured after overnight incubation by broth double-dilution method; type: functional; procedure, shortened: as §1
Pseudomonas aeruginosa = assay: Antibacterial activity against Pseudomonas aeruginosa ATCC 27853 measured after overnight incubation by broth double-dilution method; type: functional; procedure, shortened: as §2
Acinetobacter baumannii = assay: Antibacterial activity against Acinetobacter baumannii ATCC 19606 measured after overnight incubation by broth double-dilution method; type: functional; procedure, shortened: as §2
Enterococcus faecalis [13] = assay: Antibacterial activity against Enterococcus faecalis ATCC 29212 measured after overnight incubation by broth double-dilution method; type: functional; procedure, shortened: as §2
Staphylococcus aureus [14] = assay: Antibacterial activity against methicillin-resistant Staphylococcus aureus C14 measured after overnight incubation by broth double-dilution method; type: functional; procedure, shortened: as §1
Staphylococcus aureus [15] = assay: Antibiofilm activity against methicillin-sensitive Staphylococcus aureus ATCC 6538 assessed as reduction of biofilm at […] ug/ml measured after 24 hrs by crystal violet staining based method relative to untreated control; type: functional; design: scale not given: the % may be the effect or the level left
Staphylococcus aureus [16] = assay: Antibacterial activity against methicillin-resistant Staphylococcus aureus USA300 measured after overnight incubation by broth double-dilution method; type: functional; procedure, shortened: as §1
[17] = system: Staphylococcus epidermidis; assay: Antibacterial activity against Staphylococcus epidermidis ATCC 35984 measured after overnight incubation by broth double-dilution method; type: functional; settings: RP62A; procedure, shortened: as §2
[18] = system: Staphylococcus epidermidis; assay: Antibiofilm activity against Staphylococcus epidermidis ATCC 35984 assessed as reduction of biofilm at […] ug/ml measured after 24 hrs by crystal violet staining based method relative to control; type: functional, RP62A; design: scale not given: the % may be the effect or the level left
Enterococcus faecium = assay: Antibacterial activity against Enterococcus faecium BM4105-RF measured after overnight incubation by broth double-dilution method; type: functional; procedure, shortened: as §1
Staphylococcus aureus [19] = assay: Bactericidal activity against methicillin-resistant Staphylococcus aureus S22 at 4 times MIC measured after 24 hrs by time kill analysis; type: functional
Staphylococcus aureus [20] = assay: Antibacterial activity against methicillin-resistant Staphylococcus aureus USA200 measured after overnight incubation by broth double-dilution method; type: functional; procedure, shortened: as §1
Staphylococcus aureus [21] = assay: Antibacterial activity against methicillin-resistant Staphylococcus aureus S17 measured after overnight incubation by broth double-dilution method; type: functional; procedure, shortened: as §1
Staphylococcus aureus [22] = assay: Antibacterial activity against methicillin-sensitive Staphylococcus aureus ATCC 6538 measured after overnight incubation by broth double-dilution method; type: functional; procedure, shortened: as §1
Klebsiella pneumoniae = assay: Antibacterial activity against Klebsiella pneumoniae ATCC 27736 measured after overnight incubation by broth double-dilution method; type: functional; procedure, shortened: as §1
Enterococcus = assay: Antibacterial activity against Vancomycin-resistant Enterococcus measured after overnight incubation by broth double-dilution method; type: functional; procedure, shortened: as §1
Staphylococcus aureus [23] = assay: Antibacterial activity against methicillin-resistant Staphylococcus aureus C1 measured after overnight incubation by broth double-dilution method; type: functional; procedure, shortened: as §1
[24] = Cytotoxicity against HEK293 cells assessed as cell death up to 10 ug/ml measured after 24 hrs by resazurin dye-based fluorescence analysis relative to untreated control; type: toxicity; settings: human, hek293, 24 h
Enterobacter cloacae = assay: Antibacterial activity against Enterobacter cloacae ATCC 13047 measured after overnight incubation by broth double-dilution method; type: functional; settings: subsp. cloacae ATCC 13047; procedure, shortened: as §1
Staphylococcus aureus [25] = assay: Antibacterial activity against methicillin-resistant Staphylococcus aureus C16 measured after overnight incubation by broth double-dilution method; type: functional; procedure, shortened: as §1
Enterococcus faecalis [26] = assay: Antibacterial activity against Enterococcus faecalis ATCC 49533 measured after overnight incubation by broth double-dilution method; type: functional; procedure, shortened: as §2
Staphylococcus aureus [27] = assay: Antibacterial activity against methicillin-resistant Staphylococcus aureus G12 measured after overnight incubation by broth double-dilution method; type: functional; procedure, shortened: as §1
Staphylococcus aureus [28] = assay: Antibiofilm activity against methicillin-sensitive Staphylococcus aureus ATCC 6538 assessed as reduction in biofilm mass at 2 ug/ml measured after 24 hrs by crystal violet staining based method relative to control; type: functional; design: scale not given: the % may be the effect or the level left
[29] = Cytotoxicity against mouse RBCs assessed as hemolysis up to […] measured after 1 hr; type: toxicity, Erythrocyte; settings: mouse red blood cells, read-out: Activity
Staphylococcus aureus [30] = assay: Antibacterial activity against methicillin-resistant Staphylococcus aureus S14 measured after overnight incubation by broth double-dilution method; type: functional; procedure, shortened: as §1
Staphylococcus aureus [31] = assay: Antibacterial activity against methicillin-resistant Staphylococcus aureus NRS51 measured after overnight incubation by broth double-dilution method; type: functional; procedure, shortened: as §1
Staphylococcus aureus [32] = assay: Antibacterial activity against methicillin-resistant Staphylococcus aureus S22 using 1 10^6CFU/ml measured after overnight incubation by broth double-dilution method; type: functional
Staphylococcus aureus [33] = assay: Antibacterial activity against methicillin-resistant Staphylococcus aureus BRS3 measured after overnight incubation by broth double-dilution method; type: functional; procedure, shortened: as §1
Salmonella enterica = assay: Antibacterial activity against Salmonella enterica ATCC 14028 measured after overnight incubation by broth double-dilution method; type: functional; procedure, shortened: as §2
Staphylococcus aureus [34] = assay: Antibacterial activity against methicillin-resistant Staphylococcus aureus USA100 measured after overnight incubation by broth double-dilution method; type: functional; procedure, shortened: as §1
Staphylococcus aureus [35] = assay: Antibacterial activity against methicillin-resistant Staphylococcus aureus C2 measured after overnight incubation by broth double-dilution method; type: functional; procedure, shortened: as §1
Staphylococcus aureus [36] = assay: Antibacterial activity against methicillin-resistant Staphylococcus aureus NRS77 measured after overnight incubation by broth double-dilution method; type: functional; procedure, shortened: as §1
Staphylococcus aureus [37] = assay: Bacteriostatic activity against methicillin-resistant Staphylococcus aureus S22 at 0.5 times MIC measured up to 3 to 6 hrs by time kill analysis; type: functional
Staphylococcus aureus [38] = assay: Antibacterial activity against methicillin-resistant Staphylococcus aureus USA600 measured after overnight incubation by broth double-dilution method; type: functional; procedure, shortened: as §1
Listeria monocytogenes = assay: Antibacterial activity against Listeria monocytogenes ATCC 19115 measured after overnight incubation by broth double-dilution method; type: functional; procedure, shortened: as §2
Staphylococcus aureus [39] = assay: Antibacterial activity against methicillin-resistant Staphylococcus aureus 2 measured after overnight incubation by broth double-dilution method; type: functional; procedure, shortened: as §1
Staphylococcus aureus [40] = assay: Antibacterial activity against methicillin-sensitive Staphylococcus aureus ATCC 29213 measured after overnight incubation by broth double-dilution method; type: functional; procedure, shortened: as §1
Staphylococcus aureus [41] = assay: Antibacterial activity against methicillin-resistant Staphylococcus aureus G1 measured after overnight incubation by broth double-dilution method; type: functional; procedure, shortened: as §1
Staphylococcus aureus [42] = assay: Antibacterial activity against methicillin-resistant Staphylococcus aureus S24 measured after overnight incubation by broth double-dilution method; type: functional; procedure, shortened: as §1
Mus musculus = species: Mus musculus; assay: Cytotoxicity against mouse RBCs assessed as hemolysis at 0.24 to 31.2 ug/ml measured after 1 hr; type: toxicity; settings: erythrocyte
Procedure, shortened: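 Murine red blood cells were exposed to compounds at various concentrations, with amikacin as a control. Percent hemolysis was scored against untreated cells (0%) and 1% Triton X (100%).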

[43] = system: Staphylococcus epidermidis RP62A; assay: Inhibition of thioredoxin reductase in Staphylococcus epidermidis ATCC 35984 assessed as induction of ROS production at 1 to 4 times MIC measured after 1 hr by DCFH-DA staining-based fluorescence microscopic analysis
Procedure, shortened: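 Untreated cells served as the negative control and 1 mM H2O2 as the positive control. Cells were stained with DCFH-DA (40 µg/mL) and ROS were visualized by fluorescence microscopy.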

Staphylococcus aureus [44] = assay: Antibiofilm activity against methicillin-sensitive Staphylococcus aureus ATCC 6538 assessed as reduction of biofilm at […] ug/ml measured after 24 hrs by crystal violet staining based method relative to control; type: functional; design: scale not given: the % may be the effect or the level left
Staphylococcus aureus [45] = assay: Bacteriostatic activity against methicillin-resistant Staphylococcus aureus S22 at 4 times MIC measured after 24 hrs by time kill analysis; type: functional

## O=c1c2ccccc2[se]n1-c1ccccc1 [EBSELEN]
Staphylococcus aureus [1]
  MIC: 0.5 µg/mL (≈ 1.82 µM)
Staphylococcus aureus [2]
  MIC: 3.9 µg/mL (≈ 14.2 µM)
Staphylococcus aureus [3]
  MIC: 7.8 µg/mL (≈ 28.4 µM)
Staphylococcus aureus [4]
  MIC: 0.5 µg/mL (≈ 1.82 µM)
Staphylococcus aureus [5]
  Activity: Active
[6]
  MIC: 7.8 µg/mL (≈ 28.4 µM)
Staphylococcus aureus [7]
  MIC: 1 µg/mL (≈ 3.65 µM)
Staphylococcus aureus [8]
  MIC: 1 µg/mL (≈ 3.65 µM)
Staphylococcus aureus [9]
  MIC: ≤ 0.25 µg/mL
[10]
  MIC: > 125 µg/mL
Staphylococcus aureus [11]
  MIC: 1 µg/mL (≈ 3.65 µM)
Staphylococcus aureus [12]
  MIC: 1 µg/mL (≈ 3.65 µM)
Escherichia coli
  MIC: 7.8 µg/mL (≈ 28.4 µM)
Pseudomonas aeruginosa
  MIC: > 125 µg/mL
Acinetobacter baumannii
  MIC: 15.6 µg/mL (≈ 56.9 µM)
Enterococcus faecalis [13]
  MIC: 0.5 µg/mL (≈ 1.82 µM)
Staphylococcus aureus [14]
  MIC: 2 µg/mL (≈ 7.29 µM)
Staphylococcus aureus [15]
  Activity: 20%
Staphylococcus aureus [16]
  MIC: 3.9 µg/mL (≈ 14.2 µM)
[17]
  MIC: 0.25 µg/mL (≈ 0.912 µM)
[18]
  Activity: 20%
Enterococcus faecium
  MIC: 0.5 µg/mL (≈ 1.82 µM)
Staphylococcus aureus [19]
  Activity: Active
Staphylococcus aureus [20]
  MIC: 2 µg/mL (≈ 7.29 µM)
Staphylococcus aureus [21]
  MIC: 1 µg/mL (≈ 3.65 µM)
Staphylococcus aureus [22]
  MIC: 2 µg/mL (≈ 7.29 µM)
Klebsiella pneumoniae
  MIC: > 125 µg/mL
Enterococcus
  MIC: 1 µg/mL (≈ 3.65 µM)
Staphylococcus aureus [23]
  MIC: 2 µg/mL (≈ 7.29 µM)
[24]
  Activity: Non-Toxic
Enterobacter cloacae
  MIC: > 125 µg/mL
Staphylococcus aureus [25]
  MIC: 3.9 µg/mL (≈ 14.2 µM)
Enterococcus faecalis [26]
  MIC: ≤ 0.25 µg/mL
Staphylococcus aureus [27]
  MIC: 1 µg/mL (≈ 3.65 µM)
Staphylococcus aureus [28]
  Activity: 60%
[29]
  hemolysis at 1 h: ≤ 20%
Staphylococcus aureus [30]
  MIC: ≤ 0.25 µg/mL
Staphylococcus aureus [31]
  MIC: 1 µg/mL (≈ 3.65 µM)
Staphylococcus aureus [32]
  Activity: Active
Staphylococcus aureus [33]
  MIC: 7.8 µg/mL (≈ 28.4 µM)
Salmonella enterica
  MIC: > 125 µg/mL
Staphylococcus aureus [34]
  MIC: 2 µg/mL (≈ 7.29 µM)
Staphylococcus aureus [35]
  MIC: 1 µg/mL (≈ 3.65 µM)
Staphylococcus aureus [36]
  MIC: 3.9 µg/mL (≈ 14.2 µM)
Staphylococcus aureus [37]
  Activity: Active
Staphylococcus aureus [38]
  MIC: 3.9 µg/mL (≈ 14.2 µM)
Listeria monocytogenes
  MIC: 1 µg/mL (≈ 3.65 µM)
Staphylococcus aureus [39]
  MIC: 2 µg/mL (≈ 7.29 µM)
Staphylococcus aureus [40]
  MIC: 2 µg/mL (≈ 7.29 µM)
Staphylococcus aureus [41]
  MIC: 2 µg/mL (≈ 7.29 µM)
Staphylococcus aureus [42]
  MIC: 0.5 µg/mL (≈ 1.82 µM)

## O=c1c2ccccc2sn1-c1ccccc1
Staphylococcus aureus [5]
  Activity: Active
Mus musculus
  Activity: Non-Toxic
[43]
  Activity: Active
[29]
  hemolysis at 1 h: ≤ 20%
Staphylococcus aureus [44]
  Activity: 40%
Staphylococcus aureus [32]
  Activity: Active
Staphylococcus aureus [37]
  Activity: Active
Staphylococcus aureus [45]
  Activity: Active
